ChEMBL document CHEMBL4033794, “Discovery of Trifluoromethyl Glycol Carbamates as Potent and Selective Covalent Monoacylglycerol Lipase (MAGL) Inhibitors for Treatment of Neuroinflammation” (J Med Chem, 2018)
The source made the active and inactive calls. The calls are words filed in the database; no cut-off is given here.

Columns and labels:
[1] = biological target: T1, Monoacylglycerol lipase ABHD6 (Homo sapiens) (UniProt Q9BV23); test: Inhibition of human ABHD6 at 10 uM
T1 sequence (whole entry): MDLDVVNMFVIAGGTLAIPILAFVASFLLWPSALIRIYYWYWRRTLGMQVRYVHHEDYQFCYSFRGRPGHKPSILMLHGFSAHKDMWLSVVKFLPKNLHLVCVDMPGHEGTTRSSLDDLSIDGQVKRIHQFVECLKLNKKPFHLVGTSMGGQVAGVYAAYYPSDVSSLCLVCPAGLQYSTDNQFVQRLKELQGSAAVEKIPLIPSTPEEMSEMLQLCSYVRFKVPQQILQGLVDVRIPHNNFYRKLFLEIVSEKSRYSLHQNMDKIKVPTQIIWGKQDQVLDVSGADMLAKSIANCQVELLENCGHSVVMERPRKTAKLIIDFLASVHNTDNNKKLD
Method in brief: (§1)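 Panel of 42 human serine hydrolases, each exposed to inhibitor at 10 µM; activity expressed as percent inhibition.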

Monoglyceride lipase = biological target: T2, Monoglyceride lipase (Homo sapiens, UniProt Q99685); test: Inhibition of recombinant human MAGL using fluorogenic-7HCA as substrate preincubated for 30 mins followed by substrate addition measured after 60 mins by fluorescence based assay
T2 sequence (Q99685 whole entry): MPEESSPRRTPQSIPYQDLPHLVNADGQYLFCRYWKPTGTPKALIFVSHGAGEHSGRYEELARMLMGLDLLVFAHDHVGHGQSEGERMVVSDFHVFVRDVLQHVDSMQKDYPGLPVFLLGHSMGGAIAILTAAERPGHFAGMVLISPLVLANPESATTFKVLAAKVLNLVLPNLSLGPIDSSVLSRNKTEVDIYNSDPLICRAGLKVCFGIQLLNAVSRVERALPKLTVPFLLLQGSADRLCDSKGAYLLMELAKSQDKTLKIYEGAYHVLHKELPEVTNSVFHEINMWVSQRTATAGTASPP

[2] = biological target: T3, Fatty-acid amide hydrolase 1 (Homo sapiens, UniProt O00519); test: Inhibition of recombinant human FAAH using fluorogenic arachidonoyl-AMC as substrate preincubated for 30 mins followed by substrate addition measured after 60 mins by fluorescence based assay
T3 sequence (O00519 whole entry): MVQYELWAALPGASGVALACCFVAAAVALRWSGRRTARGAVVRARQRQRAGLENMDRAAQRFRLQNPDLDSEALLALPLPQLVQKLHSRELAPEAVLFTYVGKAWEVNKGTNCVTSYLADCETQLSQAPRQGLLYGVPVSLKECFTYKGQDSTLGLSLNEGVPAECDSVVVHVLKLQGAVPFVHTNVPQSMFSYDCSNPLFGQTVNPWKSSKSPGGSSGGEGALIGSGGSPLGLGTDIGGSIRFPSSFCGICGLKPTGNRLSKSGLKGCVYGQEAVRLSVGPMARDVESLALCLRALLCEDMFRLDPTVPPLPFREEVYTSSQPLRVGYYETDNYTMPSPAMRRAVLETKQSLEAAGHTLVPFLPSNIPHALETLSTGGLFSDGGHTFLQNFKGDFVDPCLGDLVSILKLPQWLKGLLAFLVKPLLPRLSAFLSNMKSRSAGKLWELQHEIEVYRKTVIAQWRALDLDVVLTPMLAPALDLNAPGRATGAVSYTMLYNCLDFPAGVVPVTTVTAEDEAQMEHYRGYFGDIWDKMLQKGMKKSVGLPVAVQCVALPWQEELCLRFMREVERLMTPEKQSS
Method in brief: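 Human recombinant FAAH (0.0125 U final) in 50 mM Tris pH 9.0, 1 mM EDTA, preincubated 30 min at room temperature with compound (30 μM to 0.3 nM final); arachidonoyl-AMC 5 μM added, 60 min reaction, read Ex/Em 355/460. Inhibition vs no-compound and full-inhibition controls; four-parameter fit; geometric mean of ≥3 experiments.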

[3] = biological target: T4, Fatty-acid amide hydrolase 1 (Homo sapiens) (UniProt O00519); test: Inhibition of human FAAH at 10 uM; method in brief: as §1
T4 sequence (whole entry): T3 sequence (O00519 whole entry)

Liver carboxylesterase 1 = biological target: T5, Liver carboxylesterase 1 (Homo sapiens, UniProt P23141); test: (§2) Inhibition of human CES1 at 10 uM; conditions: 10 µM; method in brief: as §1
T5 sequence (P23141 whole entry): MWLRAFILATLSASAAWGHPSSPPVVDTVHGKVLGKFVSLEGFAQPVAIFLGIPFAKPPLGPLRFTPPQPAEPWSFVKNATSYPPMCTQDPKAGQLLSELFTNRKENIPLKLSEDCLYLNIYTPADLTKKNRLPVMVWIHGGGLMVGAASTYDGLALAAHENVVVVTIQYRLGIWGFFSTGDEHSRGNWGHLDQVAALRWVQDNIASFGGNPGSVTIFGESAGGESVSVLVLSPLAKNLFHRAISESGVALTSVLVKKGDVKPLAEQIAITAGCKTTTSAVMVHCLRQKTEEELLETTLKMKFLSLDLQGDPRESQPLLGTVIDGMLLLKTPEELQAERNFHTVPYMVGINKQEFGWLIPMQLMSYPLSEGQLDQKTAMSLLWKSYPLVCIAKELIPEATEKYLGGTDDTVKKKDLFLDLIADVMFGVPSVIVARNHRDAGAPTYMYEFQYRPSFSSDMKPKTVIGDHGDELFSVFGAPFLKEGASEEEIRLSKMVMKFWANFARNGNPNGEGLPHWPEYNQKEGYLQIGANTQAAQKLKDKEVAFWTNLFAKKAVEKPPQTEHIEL

[4] = biological target: T6, Fatty-acid amide hydrolase 2 (Homo sapiens) (UniProt Q6GMR7); test: Inhibition of human FAAH2 at 10 uM; method in brief: as §1
T6 sequence (whole entry): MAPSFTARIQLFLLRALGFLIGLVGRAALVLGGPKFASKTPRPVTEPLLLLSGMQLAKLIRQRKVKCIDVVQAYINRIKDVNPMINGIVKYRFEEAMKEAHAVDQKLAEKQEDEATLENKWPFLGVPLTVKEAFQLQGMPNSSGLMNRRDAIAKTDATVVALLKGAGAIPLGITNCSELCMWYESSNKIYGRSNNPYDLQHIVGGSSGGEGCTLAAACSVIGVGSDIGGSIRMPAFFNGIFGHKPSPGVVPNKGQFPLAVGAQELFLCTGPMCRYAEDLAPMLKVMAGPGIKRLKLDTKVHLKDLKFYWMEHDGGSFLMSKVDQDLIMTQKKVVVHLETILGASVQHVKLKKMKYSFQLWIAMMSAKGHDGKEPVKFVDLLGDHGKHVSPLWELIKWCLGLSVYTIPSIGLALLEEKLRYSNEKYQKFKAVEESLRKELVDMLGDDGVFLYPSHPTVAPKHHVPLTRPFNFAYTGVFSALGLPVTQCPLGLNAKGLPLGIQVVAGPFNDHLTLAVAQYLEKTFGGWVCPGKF

[5] = Lipophilicity, log D of the compound at pH 7.4 by shake flask method; format: physicochemical; conditions: buffer
[6] = biological target: T7, Monoglyceride lipase (Homo sapiens) (UniProt Q99685); test: Inhibition of recombinant human MAGL assessed as Kintact to Ki ratio using fluorogenic-7HCA as substrate measured after 60 mins by fluorescence based assay
T7 sequence (whole entry): T2 sequence (Q99685 whole entry)
Method in brief: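 Same MAGL fluorogenic setup (88 pM enzyme, 5 μM 7-HCA, HEPES pH 7.4 buffer) but substrate added immediately without preincubation; fluorescence read every minute to obtain progress curves across decreasing inhibitor concentrations; kobs derived per concentration and kinact/KI taken from plot of kobs versus concentration.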

Cocaine esterase = biological target: T8, Cocaine esterase (Homo sapiens, UniProt O00748); test: Inhibition of human CES2 at 10 uM; method in brief: as §1
T8 sequence (O00748 whole entry): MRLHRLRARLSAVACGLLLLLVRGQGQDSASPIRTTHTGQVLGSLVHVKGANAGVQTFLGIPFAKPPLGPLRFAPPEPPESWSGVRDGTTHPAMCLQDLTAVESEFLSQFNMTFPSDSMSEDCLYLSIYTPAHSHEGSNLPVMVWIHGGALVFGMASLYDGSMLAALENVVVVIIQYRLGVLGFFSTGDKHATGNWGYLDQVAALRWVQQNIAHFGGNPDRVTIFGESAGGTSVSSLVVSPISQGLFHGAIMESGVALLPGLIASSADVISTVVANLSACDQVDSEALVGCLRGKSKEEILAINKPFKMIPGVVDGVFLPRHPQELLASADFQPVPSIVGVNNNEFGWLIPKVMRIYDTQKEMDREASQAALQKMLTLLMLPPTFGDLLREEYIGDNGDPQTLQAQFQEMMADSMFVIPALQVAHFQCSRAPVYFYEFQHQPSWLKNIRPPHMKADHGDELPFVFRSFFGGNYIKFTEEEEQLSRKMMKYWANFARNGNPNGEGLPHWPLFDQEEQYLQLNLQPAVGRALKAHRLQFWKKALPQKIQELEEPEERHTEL

[7] = Lipophilicity, log D of the compound by HPLC analysis; format: physicochemical
Method in brief: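 LogD determined by an HPLC-based (eLogD) method.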

Homo sapiens = organism: Homo sapiens; test: Selectivity ratio of IC50 for recombinant human FAAH to IC50 for recombinant human MAGL
[8] = Intrinsic clearance in human liver microsomes; format: ADME, microsome; conditions: read-out: CLH
Method in brief: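 Substrate depletion in human liver microsomes; intrinsic clearance scaled to mL/min/kg.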

[9] = Kinetic solubility of the compound at pH 7.4; format: physicochemical; conditions: buffer, read-out: Kinetic_solubility
[10] = biological target: T9, CES1 (liver carboxylesterase 1) (Homo sapiens, UniProt P23141); test: as §2; method in brief: as §1
T9 sequence (P23141 whole entry): T5 sequence (P23141 whole entry)

SMILES | IC50 (Monoglyceride lipase) | IC50 [2] | Ratio [6] | logD [7] | also measured
O=C(ON1C(=O)CCC1=O)N1C[C@@H]2[C@H](C1)[C@H]2c1ccn(-c2ccc(F)cc2)n1 | 46 nM | 3600 nM | 156 M⁻¹ s⁻¹ | – | inhibition [1]: inactive; inhibition [3]: inactive; inhibition (INH) (Liver carboxylesterase 1): Not Active; inhibition [4]: inactive; logD [5]: 2.6; inhibition (INH) (Cocaine esterase): Not Active
O=C(OC(CO)C(F)(F)F)N1C[C@@H]2[C@H](C1)[C@H]2c1ccn(-c2ccc(F)cc2)n1 (some centres not stated) | 6 nM | 14000 nM | – | 3.9 | –
O=C(O[C@H](CF)C(F)(F)F)N1C[C@@H]2[C@H](C1)[C@H]2c1ccn(-c2ccc(F)cc2)n1 | 26 nM | 1900 nM | 1580 M⁻¹ s⁻¹ | 4.3 | Ratio IC50 (Homo sapiens): 73
O=C(O[C@@H](CO)C(F)(F)F)N1C[C@@H]2[C@H](C1)[C@H]2c1ccn(-c2ccc(F)cc2)n1 | 890 nM | 26000 nM | – | 3.9 | CLint scaled [8]: < 8 mL/min/kg
O=C(OCC(F)(F)F)N1C[C@@H]2[C@H](C1)[C@H]2c1ccn(-c2ccc(F)cc2)n1 | 445 nM | 970 nM | 103 M⁻¹ s⁻¹ | 4.2 | –
COC[C@@H](OC(=O)N1C[C@@H]2[C@H](C1)[C@H]2c1ccn(-c2ccc(F)cc2)n1)C(F)(F)F | 354 nM | 1940 nM | 110 M⁻¹ s⁻¹ | 4.2 | –
O=C(OC[C@@H](O)C(F)(F)F)N1C[C@@H]2[C@H](C1)[C@H]2c1ccn(-c2ccc(F)cc2)n1 | 132 nM | > 30000 nM | 244 M⁻¹ s⁻¹ | 4 | CLint scaled [8]: 9.4 mL/min/kg
O=C(Oc1ccc([N+](=O)[O-])cc1)N1CCC(C(O)(c2ccc3c(c2)OCO3)c2ccc3c(c2)OCO3)CC1 | – | > 11000 nM | – | 5.1 | –
O=C(Oc1ccc([N+](=O)[O-])cc1)N1C[C@@H]2[C@H](C1)[C@H]2c1ccn(-c2ccc(F)cc2)n1 | 24 nM | 18 nM | 2880 M⁻¹ s⁻¹ | – | logD [5]: 4.2
CC(OC(=O)N1C[C@@H]2[C@H](C1)[C@H]2c1ccn(-c2ccc(F)cc2)n1)C(F)(F)F (some centres not stated) | 242 nM | > 23000 nM | – | 4.8 | Ratio IC50 (Homo sapiens): > 95
O=C(O[C@H](CCO)C(F)(F)F)N1C[C@@H]2[C@H](C1)[C@H]2c1ccn(-c2ccc(F)cc2)n1 | 582 nM | > 12000 nM | 4570 M⁻¹ s⁻¹ | 4.2 | CLint scaled [8]: < 12 mL/min/kg
O=C(OC(C(F)(F)F)C(F)(F)F)N1C[C@@H]2[C@H](C1)[C@H]2c1ccn(-c2ccc(F)cc2)n1 | 1 to 1.4 nM | 4300 nM | 41700 M⁻¹ s⁻¹ | 5.6 | solubility kinetic [9]: < 1 µM; inhibition [1]: 95%; inhibition at 10 µM [10]: 58%; Ratio IC50 (Homo sapiens): 3000 to 4300
